Fewer inactive variants are shown than the library holds.
B1: tRNA (parent)
chain: GUUCCGUUGGCGUAAUGGUAACGCGUCUCCCUCCUAAGGAGAAGACUGCGGGUUCGAGUCCCGUACGGAACG

Variants of: B1
Assay: yeast fitness relative to wild type (ratio to wild type); higher = fitter; tRNA-Arg(CCU), competitive growth, 37 C, YPD
Method in brief: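 Variants of the tRNA-Arg(CCU) gene, chemically synthesised with a 3% per-site mutation rate at 69 sites, were placed at the native genomic locus in Saccharomyces cerevisiae. The pooled strains were competed in YPD at 37°C for 24 hours in six parallel replicates. Gene amplicons from the start population and from each end population were read by 100-nucleotide paired-end sequencing. Darwinian fitness relative to wild type came from changes in genotype frequencies; genotypes needed ≥ 100 starting reads, and estimates < 0.5 were set to 0.5.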
For GUUCCGUUGGCGUAAUGGUAACGCGACUCACUCAUAAGGAGAAGACUCCGGGUUCGAGUCCCGUACGGAUCG [U26A C30A C34A G48C A70U], the yeast fitness was at most 0.5. With GUUCCGUUGGCGUAAUGGUAACGCGACUCCCUCCUAAGGAGAAGACUGCGGGUUCGACUCCUGUACGGAACG [U26A G58C C62U] the yeast fitness was 0.659. Work on GUUCCGUUGGCGUAAUGGUAACGCGACUCACUCCUAAGGAGAAGACUGCGGGUUCGAGUCCCGUACGGAACG [U26A C30A] yielded a yeast fitness of 0.768. With GUUCCGUUGGCGUAAUGGUAACGCGACUGCCUCCUAAGGAGAGGUCUGCGGGUUCGAGUCCCGUUCGGAACG [U26A C29G A43G A45U A65U] the yeast fitness was at most 0.5. Variant GUUCCGUUGGCGUAAUGGUAACGCGACUCCCUCCUAACGAGAAGACUGCGGGUUCGACUCCCGAACGGAACG [U26A G38C G58C U64A] has a yeast fitness of at most 0.5. Work on GUUCCGUUGGCGUAAUGGUAACGCGACUCCCUCCUAAGGAGAAGACUGCGGGUUCAAGUCCCGUACGGAACG [U26A G56A] yielded a yeast fitness of 1.02. Work on GUUCCGUUGGCGUAAUGGUAACGCGAAUCCUUCCUAAGGAGAAGACUGCGGGUUCGAGUCCCGUACGGAACG [U26A C27A C31U] yielded a yeast fitness of at most 0.5. Variant GUUCCGUUGGCGUAAUGGUAACGCGACUCCCUCCUAAGGAGAAGACUGCGGGUUCGAGUUCCGUACGGAACG [U26A C60U] has a yeast fitness of 0.744. With GUUCCGUUGGCGUAAUGGUAACGCGACUCCUUCCUAAGGAGAAGACUGCGGGUUCGGGUCCCGUACGGAACG [U26A C31U A57G] the yeast fitness was 0.742. In the case of GUUCCGUUGGCGUAAUGGUAACGCGACUCCGUCCUAGGGAGAAGACUGCGGGUUCGAGUCCCAUACGGAACG [U26A C31G A37G G63A], the yeast fitness is reported as at most 0.5. GUUCCGUUGGCGUAAUGGUAACGCGACUCCCUCCUAAGGAGAAGACUGCGGGUUUGAGUCCCGUACGGAACG [U26A C55U] gave a yeast fitness of 0.65. GUUCCGUUGGCGUAAUGGUAACGCGACUCCCUCCUAAGGAGAAGACUGUGGGUUCAAGUCCCGUACGGAACG [U26A C49U G56A] showed a yeast fitness of 0.706. For GUUCCGUUGGCGUAAUGGUAACGCGACUCCCUCCUAAGGAGAAGACUGCGGAUUCGAGUCCCGUACGGAACG [U26A G52A], the yeast fitness was 0.666. With GUUCCGUUGGCGUAAUGGUAACGCGACUCCAUCCUAAGGAGAAGUCUGCGGGUUCGAGUCCCGUACGGAACG [U26A C31A A45U] the yeast fitness was 0.563. In the case of GUUCCGUUGGCGUAAUGGUAACGCGACUCCCUCCUAAGGAGAAGACUGCGGGUUCGAUUCCCGUACGGAACG [U26A G58U], the yeast fitness is reported as 1.03. Variant GUUCCGUUGGCGUAAUGGUAACGCGACUCCCUCCUAAGGAGAAGACUGCGGGUUCGACUCCCGUACGGAACG [U26A G58C] has a yeast fitness of 0.98. Work on GUUCCGUUGGCGUAAUGGUAACGCGACUCCCUCCUAAGGAGAAGACUAGGGGUUCGAGUCCCGUACGGAUCG [U26A G48A C49G A70U] yielded a yeast fitness of at most 0.5. GUUCCGUUGGCGUAAUGGUAACGCGACUCCCUCAUAAGGAGAAGACUGCGGGUUCGAGUCCCGUACGGAACG [U26A C34A] showed a yeast fitness of 0.592. GUUCCGUUGGCGUAAUGGUAACGCGACUCCCUCCUAAGGAGAAGAGUGCGGGUUCGAGUCUCGUACGGAACG [U26A C46G C61U] gave a yeast fitness of 0.699. For GUUCCGUUGGCGUAAUGGUAACGCGACUCUCUCCUAAGGAGCAGAUUGCGGGUUCGAGUCCCGUGCGGAACG [U26A C30U A42C C46U A65G], the yeast fitness was 0.859. With GUUCCGUUGGCGUAAUGGUAACGCGAAUCCCUCCUAAGGAGAAGACUGCGGGUCCGAGUCCCGUACGGAACG [U26A C27A U54C] the yeast fitness was at most 0.5. For GUUCCGUUGGCGUAAUGGUAACGCGACUCCAUCCUAAGGAGGAGACUGCGGGUUGGCGUCCCGUACGGAACG [U26A C31A A42G C55G A57C], the yeast fitness was at most 0.5. Variant GUUCCGUUGGCGUAAUGGUAACGCGAUUCCCUCCUAAGGAGAAGACUGCGGGUUCGAGCCCCGUGCGGAACG [U26A C27U U59C A65G] has a yeast fitness of 0.65. Variant GUUCCGUUGGCGUAAUGGUAACGCGACUCUUUCCUACGGAGAAGACUACGGGUUCGAGUCCCGUACGGAACG [U26A C30U C31U A37C G48A] has a yeast fitness of at most 0.5. Variant GUUCCGUUGGCGUAAUGGUAACGCGACUCCCUCCUAAGGAGAAGAGUGCGGGUUCGAGUCCCGUACGGAACG [U26A C46G] has a yeast fitness of 0.973. GUUCCGUUGGCGUAAUGGUAACGCGACUCCCUCCUAAGGAGAAGACUGUGGGUUCGUGUCCCGUACGGAACG [U26A C49U A57U] showed a yeast fitness of at most 0.5. GUUCCGUUGGCGUAAUGGUAACGCGACUCCCUCCUAAGGAGAAGACUGCUGGUUCGAGUCCCGUACGGAACG [U26A G50U] gave a yeast fitness of 0.805. With GUUCCGUUGGCGUAAUGGUAACGCGACUCCCUCCUAAGGAGAAGACUGUGGGUUCGAGUCCCGUACGGAACG [U26A C49U] the yeast fitness was 0.865. With GUUCCGUUGGCGUAAUGGUAACGCGACUCCCUCCUAAGGAGAAGACUGGGGGUUCGAGUCCCGUACGGAACG [U26A C49G] the yeast fitness was 0.616. Work on GUUCCGUUGGCGUAAUGGUAACGCGACUCCCUCCUAACGAGAAGACAGAGGGUUCGAGUCCCGUACGGAACG [U26A G38C U47A C49A] yielded a yeast fitness of at most 0.5. Work on GUUCCGUUGGCGUAAUGGUAACGCGACUACGUCCUAAGGAGAAGACUGCGGGUUCGAGUCCCGUCCGGAACG [U26A C29A C31G A65C] yielded a yeast fitness of 0.566. GUUCCGUUGGCGUAAUGGUAACGCGACUACCUCCUAAGGAGAAGUCUGCGGGUUCGAAUCCCGUACGGAACG [U26A C29A A45U G58A] gave a yeast fitness of at most 0.5. GUUCCGUUGGCGUAAUGGUAACGCGACUCCCUCCUAAGGAGAAGAUUGCCGGUACGAGUCCCGUACGGAACG [U26A C46U G50C U54A] showed a yeast fitness of 0.579. GUUCCGUUGGCGUAAUGGUAACGCGACUCCCUCUUAAGGAGAAGACUGGGGGUUCGAGUCCCGUACGGAACG [U26A C34U C49G] showed a yeast fitness of at most 0.5. GUUCCGUUGGCGUAAUGGUAACGCGACUCCCUACUAAGGAGAAGACUGCGGGUUCGAGUCCCGUACGGAACG [U26A C33A] gave a yeast fitness of 0.689. With GUUCCGUUGGCGUAAUGGUAACGCGACUCCCUCCUAAGGAGAAGACUGGGGGUUCGAGUCCCGUACCGAACG [U26A C49G G67C] the yeast fitness was at most 0.5. For GUUCCGUUGGCGUAAUGGUAACGCGACUCCCUCCUAAGGAGAAGACUGCGGGUUCGAGUCCCGUAAGGAUCG [U26A C66A A70U], the yeast fitness was at most 0.5. For GUUCCGUUGGCGUAAUGGUAACGCGACUCCCUCCUAAGUAGAAGCCUGCGGGUUCGAGUCCCGUACGGAACG [U26A G39U A45C], the yeast fitness was at most 0.5.
